Assay [1] relates to Rattus norvegicus. Nature of the assay: Percent change of mean arterial blood pressure in conscious DOCA Hypertensive rat at 2 hour, after administration of dose 10 mL (mg/kg po). The class given is functional. Put shortly: (§1)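 Male DOCA (metacorticoid) hypertensive rats, conscious, with an aortic catheter implanted under halothane anaesthesia at least 48 h beforehand. Fasted 18 h, then dosed orally; saline vehicle 10 mL. Blood pressure recorded via pressure transducer with minimal restraint; a tachograph triggered by the pulse gave heart rate. Percent change from pre-dose control read at 1, 2, 3, 5 and 22 h.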

Assay [2] concerns Rattus norvegicus. The assay can be described thus: Percent change of mean arterial blood pressure in conscious DOCA Hypertensive rat at 22 hour, after administration of dose 10 mL (mg/kg po). Format: functional. Put shortly:
as §1

Assay [3] has as its system Rattus norvegicus. Nature of the assay: Percent change of mean arterial blood pressure in conscious DOCA Hypertensive rat at 3 hour, after administration of dose 10 mL (mg/kg po). Format: functional. The essentials: as §1
The test system of assay [4] is Rattus norvegicus. Nature of the assay: Percent change of mean arterial blood pressure in conscious DOCA Hypertensive rat at 5 hour, after administration of dose 10 mL (mg/kg po). Format: functional. Put shortly: as §1
The subject of assay [5] is Rattus norvegicus. The assay can be described thus: Percent change of heart rate in conscious DOCA Hypertensive rat at 1 hour after administration of dose of 10 mL (mg/kg po). The class given is functional. The essentials:
as §1

For assay [6], the system named is Rattus norvegicus. The assay can be described thus: Percent change of heart rate in conscious DOCA Hypertensive rat at 22 hour after administration of dose of 10 mL (mg/kg po). The class given is functional. The essentials:
as §1

Assay [7] concerns Rattus norvegicus. Nature of the assay: Percent change of heart rate in conscious DOCA Hypertensive rat at 3 hour after administration of dose of 10 mL (mg/kg po). The class given is functional. The essentials:
as §1

Assay [8] concerns Rattus norvegicus. The assay can be described thus: Percent change of heart rate in conscious DOCA Hypertensive rat at 5 hour after administration of dose of 10 mL (mg/kg po). Format: functional. Put shortly: as §1
In assay [9] the test system is Rattus norvegicus. The assay can be described thus: Percent change of mean arterial blood pressure in conscious DOCA Hypertensive rat at 1 hour, after administration of dose 10 mL (mg/kg po). The class given is functional. Put shortly:
as §1

For assay [10], the system named is Rattus norvegicus. Nature of the assay: Percent change of heart rate in conscious DOCA Hypertensive rat at 2 hour after administration of dose of 10 mL (mg/kg po). The class given is functional. The essentials: as §1
Assay [11] deals with Adrenergic receptor alpha. The assay can be described thus: In vitro postsynaptic antagonist activity against Alpha adrenergic receptor in rat anococcygeus muscle. Format: functional, tissue-based. Put shortly:
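Rat anococcygeus muscle; cumulative noradrenaline concentration-response curves obtained as control and again with increasing concentrations of test agent present; postsynaptic α-antagonism expressed as pA2. Mean of three experiments ± SEM.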

In assay [12] the target is Adrenergic receptor alpha. The assay can be described thus: In vitro presynaptic antagonist activity against Alpha adrenergic receptor in rat vas deferens. Format: functional, tissue-based. Put shortly: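 Rat vas deferens under 0.1 Hz stimulation; cumulative clonidine concentration-response curves run with increasing concentrations of test agent to gauge presynaptic α-antagonism; pA2 reported. Mean of three experiments ± SEM.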

In assay [13] the test system is Rattus norvegicus. Nature of the assay: In vivo threshold intravenous dose required to cause reversal of clonidine on blood pressure in pithed rat. The class given is functional. The essentials: (§2)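 Pithed rats given clonidine 30 μg/kg iv, which acts presynaptically (hypogastric nerve response) and postsynaptically (pressor response). Test agents were then injected iv to find the threshold dose reversing each clonidine action. Five rats per drug.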

Assay [14] has as its system Rattus norvegicus. Nature of the assay: In vivo threshold intravenous dose required to cause reversal of clonidine on hypogastric nerves in pithed rat. The class given is functional, Hypogastric nerve. The essentials: as §2

Usually pA2 stands for the negative logarithm of the molar antagonist concentration that doubles the agonist concentration needed for the same response. High values mean a more potent antagonist, low ones a weaker antagonist.

Bounds are passed on as bounds.

`Nc1nnc2c3ccccc3cnn12`: the Change is given as -19% in the assay with Rattus norvegicus [1]; -3% in the assay on Rattus norvegicus [2]; -20% with Rattus norvegicus [3]; -23% in the assay with Rattus norvegicus [4]; 8% in the assay with Rattus norvegicus [5]; 7% in the assay with Rattus norvegicus [6]. Besides, the Change is 6% in the assay on Rattus norvegicus [7], 2% in the assay with Rattus norvegicus [8], -14% in the assay with Rattus norvegicus [9] and 7% in the assay on Rattus norvegicus [10].

For `CCCC/N=C(\N)Nc1nncc2ccccc12`, the pA2 in [11] is recorded as 5.2; in [12], 6.6. The Dose in the assay with Rattus norvegicus [13] and in the assay with Rattus norvegicus [14] was 1 mg/kg each time. Also, the Change is -10% in the assay on Rattus norvegicus [1]; 8% in the assay on Rattus norvegicus [2]; -12% with Rattus norvegicus [3]; -9% in the assay with Rattus norvegicus [4]; 14% in the assay with Rattus norvegicus [5]; 11% in the assay on Rattus norvegicus [6]. Moreover, the Change in the assay with Rattus norvegicus [7] was 21%; in the assay with Rattus norvegicus [8], 18%; in the assay with Rattus norvegicus [9], -10%; in the assay with Rattus norvegicus [10] it was 19%.

Turning to `CNc1nnc2c3ccccc3cnn12`, the Change was -13% in the assay on Rattus norvegicus [1]; 4% in the assay on Rattus norvegicus [2]; -12% in the assay with Rattus norvegicus [3]; -5% in the assay with Rattus norvegicus [4]; -23% in the assay with Rattus norvegicus [5]; -10% in the assay on Rattus norvegicus [6]. The Change in the assay on Rattus norvegicus [7] is -25%; in the assay on Rattus norvegicus [8], -25%; in the assay with Rattus norvegicus [9], -12%; in the assay with Rattus norvegicus [10], -25%.

In the case of `CCCC/N=C(/N)Nc1nc2ccccc2nc1C`, the figures for the pA2 in assay [11] and in assay [12] were less than 5.5 and 6.3, respectively. Besides, the Dose with Rattus norvegicus [13] and in the assay with Rattus norvegicus [14] was more than 1 mg/kg throughout. Besides, the Change in the assay on Rattus norvegicus [1] was -5%; in the assay with Rattus norvegicus [2], 20%; in the assay on Rattus norvegicus [3] it was 0%; with Rattus norvegicus [4] it was 5%; in the assay on Rattus norvegicus [5], 3%; with Rattus norvegicus [6], 2%. The Change in the assay on Rattus norvegicus [7] is on record as -5%; in the assay on Rattus norvegicus [8], -4%; with Rattus norvegicus [9], -3%; in the assay on Rattus norvegicus [10], -2%.

For `N=C(N)Nc1nncc2ccccc12`, the values for the pA2 in assay [11] and in assay [12] were 4.9 and 5.7, respectively. In addition, the Dose in the assay with Rattus norvegicus [13] was 1 mg/kg; with Rattus norvegicus [14] it was 3 mg/kg. Also, the Change with Rattus norvegicus [1] was -20%; with Rattus norvegicus [2] it was 4%; with Rattus norvegicus [3], -24%; in the assay with Rattus norvegicus [4], -20%; in the assay with Rattus norvegicus [5] it was 2%; with Rattus norvegicus [6], 3%. Also, the Change is on record as 7% in the assay with Rattus norvegicus [7], 1% with Rattus norvegicus [8], -22% in the assay with Rattus norvegicus [9] and -14% in the assay with Rattus norvegicus [10].

For `c1ccc2c(NC3=NCCN3)nncc2c1`, the values for the pA2 in assay [11] and in assay [12] were 4.8 and 6, respectively. Besides, the Dose was determined as 0.3 mg/kg in the assay with Rattus norvegicus [13] and 3 mg/kg in the assay with Rattus norvegicus [14].

As for `NNc1nncc2ccccc12` [HYDRALAZINE], the Change in the assay with Rattus norvegicus [1] was -45%; in the assay on Rattus norvegicus [2], -15%; with Rattus norvegicus [3] it was -44%; in the assay on Rattus norvegicus [4] it was -39%; in the assay on Rattus norvegicus [5], -5%; in the assay with Rattus norvegicus [6] it was 8%. In addition, the Change with Rattus norvegicus [7] was 2%; in the assay with Rattus norvegicus [8] it was 11%; in the assay with Rattus norvegicus [9], -47%; in the assay with Rattus norvegicus [10], -1%.

Regarding `Cc1ccc(N(CC2=NCCN2)c2cccc(O)c2)cc1` [PHENTOLAMINE], the Dose in the assay with Rattus norvegicus [13] and with Rattus norvegicus [14] was 0.03 mg/kg throughout. For the same compound, the Change with Rattus norvegicus [1] was -34%; in the assay with Rattus norvegicus [2] it was 6%; in the assay on Rattus norvegicus [3] it was -33%; in the assay with Rattus norvegicus [4], -22%; with Rattus norvegicus [5] it was 21%; in the assay with Rattus norvegicus [6], 7%. Also, the Change is 18% with Rattus norvegicus [7], 11% with Rattus norvegicus [8], -41% in the assay with Rattus norvegicus [9] and 22% in the assay on Rattus norvegicus [10].

Source of the values: ChEMBL document CHEMBL1122092, “Synthesis of some potential antihypertensive phthalazinyl- and quinoxalinylguanidines” (J Med Chem, 1982).
